Measurements published in ChEMBL document CHEMBL4428107 (Bioorg Med Chem, 2016).

Columns and labels:
MCF7 = experiment: Antiproliferative activity against human MCF7 cells assessed as reduction in cell viability after 72 hrs by MTS-PMS assay; settings: MCF7, 72 h
Histone deacetylase 2 = Histone deacetylase 2 (Homo sapiens, UniProt Q92769); experiment: Inhibition of full length recombinant human HDAC2 expressed in baculovirus expression system using fluorogenic peptide RHKK(Ac) as substrate by fluorescence assay
MOLT-4 = experiment: Antiproliferative activity against human MOLT4 cells assessed as reduction in cell viability after 70 hrs by Quanti-blue assay; assay type: functional; settings: Homo sapiens, MOLT-4, 70 h
Summary of the method: (§1)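 Quanti-Blue viability kit. HuT-78 and Molt-4 cells were grown in RPMI-1640 and seeded at 10^5 cells/mL. Compounds were screened at 50 μM for 70 h, with detection reagent present for the final 2 h. Fluorescence was read at ex 530/em 590 nm. IC50 from dose-response came from linear regression. Three independent runs.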

HuT78 = experiment: Antiproliferative activity against human HUT78 cells assessed as reduction in cell viability after 70 hrs by Quanti-blue assay; assay type: functional; settings: Homo sapiens, HuT78, 70 h; summary of the method: as §1
HCT-116 = experiment: Antiproliferative activity against human HCT116 cells assessed as reduction in cell viability after 72 hrs by MTS-PMS assay; assay type: functional; settings: Homo sapiens, HCT-116, 72 h
Summary of the method: (§2)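 MTS-PMS viability test. Cells were seeded at 3,000/well and left 24 h at 37 °C, 5% CO2, then exposed to compound for 72 h. Screening was at 50 μM for HCT116 and MCF-7 and […], with final DMSO ≤1%. MTS:PMS was mixed 20:1, added for 3 h, and absorbance read at 490 nm. At least two independent runs were done, each in triplicate.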

MDA-MB-231 = experiment: Antiproliferative activity against human MDA-MB-231 cells assessed as reduction in cell viability after 72 hrs by MTS-PMS assay; assay type: functional; settings: MDA-MB-231, 72 h; summary of the method: as §2
[1] = Immunomodulatory activity in human TALL-104 cells assessed as effect on degranulation by measuring augmentation of CD3-stimulated anti-LAMP fluorescence at 100 uM preincubated for 30 mins followed by anti-LAMP addition and incubated for 50 mins in the dark by flow cytometric analysis relative to control; assay type: functional
[2] = Antiproliferative activity against human PBMC assessed as reduction in cell viability after 70 hrs by Quanti-blue assay; assay type: cell-based
Summary of the method: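 QB fluorescence viability assay; hPBMCs purified by density centrifugation from purchased human blood, stored frozen, resuspended in RPMI-1640 with 10% heat-inactivated FBS, HEPES, pyruvate, non-essential amino acids and BME; seeded at 10^6 cells/mL. Compounds at 50 μM, 70 h plus 2 h with detection reagent; λex 530/λem 590 nm. Three independent repeats.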

Chain of Histone deacetylase 2 (Q92769 whole entry): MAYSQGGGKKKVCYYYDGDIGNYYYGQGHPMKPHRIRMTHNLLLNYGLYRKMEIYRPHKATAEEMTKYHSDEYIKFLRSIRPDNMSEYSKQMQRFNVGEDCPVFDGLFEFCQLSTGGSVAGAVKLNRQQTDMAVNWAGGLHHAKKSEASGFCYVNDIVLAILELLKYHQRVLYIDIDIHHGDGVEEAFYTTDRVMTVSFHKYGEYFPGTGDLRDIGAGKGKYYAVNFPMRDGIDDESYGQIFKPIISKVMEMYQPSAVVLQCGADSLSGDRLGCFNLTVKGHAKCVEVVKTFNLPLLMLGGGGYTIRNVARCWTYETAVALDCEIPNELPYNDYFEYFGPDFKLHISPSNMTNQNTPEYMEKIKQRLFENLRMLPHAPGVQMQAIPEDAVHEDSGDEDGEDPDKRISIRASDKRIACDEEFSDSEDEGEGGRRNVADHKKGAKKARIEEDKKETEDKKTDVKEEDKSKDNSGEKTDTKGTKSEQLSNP

| Compound | GI50 (MCF7) | IC50 (Histone deacetylase 2) | GI50 (MOLT-4) | GI50 (HuT78) | GI50 (HCT-116) | GI50 (MDA-MB-231) | Activity [1] | GI50 at 70 h [2] |
| --- | --- | --- | --- | --- | --- | --- | --- | --- |
| CCOC(=O)NCCCCCC(=O)NCCc1ccccc1 | > 50 µM | > 1 µM | > 50 µM | > 50 µM | > 50 µM | > 50 µM | 98% | > 50 µM |
| CCOC(=O)NCCCC(=O)OCCc1ccccc1 | > 50 µM | > 1 µM | > 50 µM | > 50 µM | > 50 µM | > 50 µM | 88% | > 50 µM |
| CCSC(=O)NCCCC(=O)NCCc1ccccc1 | > 50 µM | > 1 µM | > 50 µM | > 50 µM | > 50 µM | > 50 µM | 76% | > 50 µM |
| O=C(CCCCCCC(=O)Nc1ccccc1)NO [VORINOSTAT] | 29.1 µM | – | – | – | – | – | – | – |
| CCCCOC(=O)NCCCC(=O)NCCc1ccccc1 | > 50 µM | > 1 µM | > 50 µM | > 50 µM | > 50 µM | > 50 µM | 101% | > 50 µM |
| O=C(CCCNC(=O)OCc1ccccc1)NCCc1ccccc1 | > 50 µM | > 1 µM | > 50 µM | > 50 µM | > 50 µM | > 50 µM | 79% | > 50 µM |
| CCOC(=O)NCCCC(=O)Nc1nccs1 | > 50 µM | > 1 µM | > 50 µM | > 50 µM | > 50 µM | > 50 µM | 91% | > 50 µM |
| CCOC(=O)NCCCC(=O)Nc1ccc(CO[Si](C)(C)C(C)(C)C)cc1 | 23.7 µM | > 1 µM | > 50 µM | > 50 µM | > 50 µM | > 50 µM | 126% | > 50 µM |
| O=C(CCCNC(=O)OCCF)NCCc1ccccc1 | > 50 µM | > 1 µM | > 50 µM | > 50 µM | > 50 µM | > 50 µM | 92% | > 50 µM |
| CCOC(=O)NCCCCC(=O)NCc1ccccc1 | > 50 µM | > 1 µM | > 50 µM | > 50 µM | > 50 µM | > 50 µM | 93% | > 50 µM |
| CC(C)(C)CC(=O)NCCCC(=O)NCCc1ccccc1 | > 50 µM | > 1 µM | > 50 µM | > 50 µM | > 50 µM | > 50 µM | 73% | > 50 µM |
| CCOC(=O)NCCC(=O)NCCc1ccccc1 | > 50 µM | > 1 µM | > 50 µM | > 50 µM | > 50 µM | > 50 µM | 91% | > 50 µM |
| CCOC(=O)NCCCCCC(=O)Nc1ccccc1 | > 50 µM | > 1 µM | > 50 µM | > 50 µM | > 50 µM | > 50 µM | – | > 50 µM |
| CC(=O)SCCC(=O)NCCCC(=O)NCCc1ccccc1 | > 50 µM | > 1 µM | > 50 µM | > 50 µM | > 50 µM | > 50 µM | 77% | > 50 µM |
| CCOC(=O)NCCCC(=O)NCCc1cccc(Cl)c1 | > 50 µM | > 1 µM | > 50 µM | > 50 µM | > 50 µM | > 50 µM | 75% | > 50 µM |
| CCOC(=O)NCC(=O)NCCCCc1ccccc1 | > 50 µM | > 1 µM | > 50 µM | > 50 µM | > 50 µM | > 50 µM | 81% | > 50 µM |
| CCNC(=O)NCCCC(=O)NCCc1ccccc1 | > 50 µM | > 1 µM | > 50 µM | > 50 µM | > 50 µM | > 50 µM | 106% | > 50 µM |
| CC(C)(C)OC(=O)NCCCC(=O)NCCc1ccccc1 | > 50 µM | > 1 µM | > 50 µM | > 50 µM | > 50 µM | > 50 µM | 82% | > 50 µM |

| Compound | GI50 (MCF7) | IC50 (Histone deacetylase 2) | GI50 (MOLT-4) | GI50 (HuT78) | GI50 (HCT-116) | GI50 (MDA-MB-231) | Activity [1] | GI50 at 70 h [2] |
| --- | --- | --- | --- | --- | --- | --- | --- | --- |
| CCOC(=O)NCCC(=O)NCCCCc1ccccc1 | > 50 µM | > 1 µM | > 50 µM | > 50 µM | > 50 µM | > 50 µM | 83% | > 50 µM |
| CCNC(=O)OCCCC(=O)NCCc1ccccc1 | > 50 µM | > 1 µM | > 50 µM | > 50 µM | > 50 µM | > 50 µM | 100% | > 50 µM |
| CCOC(=O)NCC(=O)NCCc1ccccc1 | > 50 µM | > 1 µM | > 50 µM | > 50 µM | > 50 µM | > 50 µM | 86% | > 50 µM |
| C#CCOC(=O)NCCCC(=O)NCCc1ccccc1 | > 50 µM | > 1 µM | > 50 µM | > 50 µM | > 50 µM | > 50 µM | 105% | > 50 µM |
| CCOC(=O)NCCCC(=O)NCCNC(=O)OC(C)(C)C | > 50 µM | > 1 µM | > 50 µM | > 50 µM | > 50 µM | > 50 µM | 95% | > 50 µM |
| CCOC(=S)NCCCC(=O)NCCc1ccccc1 | > 50 µM | > 1 µM | > 50 µM | > 50 µM | > 50 µM | > 50 µM | 105% | > 50 µM |
| CCOC(=O)NCCCC(=O)Nc1nc(-c2cccc([N+](=O)[O-])c2)cs1 | > 50 µM | > 1 µM | > 50 µM | > 50 µM | > 50 µM | > 50 µM | 58% | > 50 µM |
| COC(=O)NCCCC(=O)NCCc1ccccc1 | > 50 µM | > 1 µM | > 50 µM | > 50 µM | > 50 µM | > 50 µM | 81% | > 50 µM |
| CCOC(=O)NCCCC(=O)NCCc1cccc(F)c1 | > 50 µM | > 1 µM | > 50 µM | > 50 µM | > 50 µM | > 50 µM | 90% | > 50 µM |
| C=CCOC(=O)NCCCC(=O)NCCc1ccccc1 | > 50 µM | > 1 µM | > 50 µM | > 50 µM | > 50 µM | > 50 µM | 87% | > 50 µM |
| COc1cccc2c1C(=O)c1c(O)c3c(c(O)c1C2=O)C[C@@](O)(C(=O)CO)C[C@@H]3O[C@H]1C[C@H](N)[C@H](O)[C@H](C)O1 [DOXORUBICIN] | – | – | – | – | 21.4 µM | 10.7 µM | – | – |
| O=C(CCCNC(=O)N1CCCC1=O)NCCc1ccccc1 | > 50 µM | > 1 µM | > 50 µM | > 50 µM | > 50 µM | > 50 µM | 95% | > 50 µM |
| CC(=O)NCCCC(=O)NCCc1ccccc1 | > 50 µM | > 1 µM | > 50 µM | > 50 µM | > 50 µM | > 50 µM | 83% | > 50 µM |
| CCOC(=O)NCCCC(=O)N[C@@H](Cc1ccccc1)C(=O)OC | > 50 µM | > 1 µM | > 50 µM | > 50 µM | > 50 µM | > 50 µM | 90% | > 50 µM |
| CCCC(=O)NCCCC(=O)NCCc1ccccc1 | > 50 µM | > 1 µM | > 50 µM | > 50 µM | > 50 µM | > 50 µM | 101% | > 50 µM |
| CCOC(=O)NCCCC(=O)NCCC(C)C | > 50 µM | > 1 µM | > 50 µM | > 50 µM | > 50 µM | > 50 µM | 88% | > 50 µM |
| CCC(=O)NCCCC(=O)NCCc1ccccc1 | > 50 µM | > 1 µM | > 50 µM | > 50 µM | > 50 µM | – | 91% | > 50 µM |
